Screening results (PubChem BioAssay)
NPY Y2 blocker: antagonists of human neuropeptide Y receptor Y2 | NPY-Y2 expressing cells, antagonist mode | AID 793 | 140,000 compounds, 0.99% hits | P49146 | inhibition, % at 2.7 µM;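 note: 0% = vehicle with agonist challenge and 100% = reference antagonist with challenge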
NPY-Y2 PAM-ag: potentiators or agonists of human neuropeptide Y receptor Y2. P49146. cells expressing NPY-Y2, potentiator/agonist read-out. activation, % at 3.6 µM. 220,000 compounds, 0.45% hits. AID 1359; in the data active = activation above about 27%;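 note: cells stimulated with NPY near EC25 plus isoproterenol at EC100; 0% = vehicle plus submaximal agonist and 100% = vehicle plus saturating agonist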
NPY1 pot ag: potentiates or activates human NPY-Y1 receptor. NPY-Y1 expressing cells, potentiator/agonist activation. activation, % at 3.6 µM. 220,000 compounds, 0.37% hits. AID 1304; in the data active = activation above about 33%, passing the limit was not always enough;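 note: cells stimulated with NPY at EC10 then isoproterenol at EC100; 0% = low agonist plus stimulus and 100% = saturating agonist plus stimulus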
Target sequence (P25929 whole entry, looked up): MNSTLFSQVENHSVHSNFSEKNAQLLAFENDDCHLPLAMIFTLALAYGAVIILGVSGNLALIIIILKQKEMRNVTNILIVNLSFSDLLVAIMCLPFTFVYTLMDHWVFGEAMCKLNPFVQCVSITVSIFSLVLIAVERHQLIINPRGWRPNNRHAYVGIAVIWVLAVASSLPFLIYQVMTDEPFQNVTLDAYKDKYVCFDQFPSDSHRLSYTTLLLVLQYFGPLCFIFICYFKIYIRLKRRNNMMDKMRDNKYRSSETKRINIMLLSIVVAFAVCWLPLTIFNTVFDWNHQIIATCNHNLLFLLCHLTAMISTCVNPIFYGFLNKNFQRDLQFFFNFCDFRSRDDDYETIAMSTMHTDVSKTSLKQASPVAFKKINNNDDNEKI
NPY-Y1 antag: blocks the human neuropeptide Y Y1 receptor; P25929; HEK293-CNG Y1 cells, membrane potential fluorescence; NPY at EC95, then isoproterenol; inhibition, % at 3.6 µM; 200,000 compounds, 1% hits; AID 1040;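 active = inhibition above the campaign mean inhibition of all tested compounds plus 3 SD, cut at about 20% in these data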;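 note: 0% = DMSO wells given NPY plus isoproterenol and 100% = isoproterenol alone without NPY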
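Test system: HEK293 cells co-expressing NPY Y1 receptor and cyclic-nucleotide gated channel; Also added: NPY (25 nM), isoproterenol (1 µM), Ro 20-1724 (25 µM); Compound dosing: one concentration, 3.6 µM, in 0.4% DMSO; Timing: dye 3 h, compound 60 min room temperature, stimulation 45 min; Technique: Membrane-potential fluorescent dye readout.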
NPY-Y1 ant conf: human NPY-Y1 antagonism, confirmation; shares compounds with NPY-Y1 antag; HEK293-CNG NPY-Y1, membrane potential fluorescence, cAMP; NPY challenge against isoproterenol-raised cAMP; inhibition, % at 3.6 µM; 1,200 compounds, 21% hits; AID 1254; in the data active = inhibition above about 20%;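 note: 0% = vehicle with agonist plus stimulus and 100% = stimulus alone without agonist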
NPY-Y2 antag ct: counter-screen for NPY-Y1 antagonists: human NPY-Y2 antagonism; shares compounds with NPY-Y1 antag; HEK293 NPY-Y2 CNG membrane potential fluorescence; cells given NPY, then isoproterenol; inhibition, % at 3.6 µM; 1,200 compounds, 28% hits; AID 1255;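 note: 0% = DMSO with agonist challenge and 100% = reference antagonist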
Starred values were filed as active, the others as inactive; / = not tested or not shown. Sampled rows, rich in hits. Any-hit rate of the full collection: about 1.8%. Cut-off read from the data, not from the text of the source, unless noted: active = inhibition above about 17%; inactive = the rest.

SMILES	NPY Y2 blocker	NPY-Y2 PAM-ag	NPY1 pot ag	NPY-Y1 antag	NPY-Y1 ant conf	NPY-Y2 antag ct
Cn1c(=O)c(C(=O)COc2ccc(F)cc2Cl)c(N)n(Cc2ccccc2)c1=O	/	-19	0	32*	10	55*
Cc1nnsc1C(=O)N1CCC(CO)(Cc2ccccc2Cl)CC1	/	7	7	/	/	/
CC(C)CC(=O)NS(=O)(=O)c1ccc(NS(C)(=O)=O)cc1	/	-3	17	-3	/	/
CCC(=O)NS(=O)(=O)c1cccnc1Nc1ccccc1Cl	12	-17	-28	24*	22*	19*
Cc1ccc(-n2cc(CNCCc3ncc(C)[nH]3)c(-c3ccc(F)cc3)n2)cc1	/	-21	-29	27*	12	25*
CCNc1nc(NCC)nc(SCCOC(=O)Nc2ccc(Cl)cc2Cl)n1	13	-21	-40	24*	10	12
N#Cc1cccc(C#N)c1Oc1ccc(S(=O)(=O)Nc2ccc(Cl)cc2)cc1	/	26	29	/	/	/
Cc1ccc(C(=O)NCCNc2nc3cc(C)c(C)cc3cc2C)cc1	/	-14	-28	33*	41*	65*
Cc1cc(C)cc(NC(=O)c2oc3ccccc3c2COc2ccccc2)c1	-1	-18	-31	23*	5	12
COc1cc2c(cc1Cl)/C(=C\CCN(C)C)c1ccccc1S2	11	-19	-37	29*	13	18*
O=C(Cc1ccccc1)Nc1ccccc1N1CCN(c2ccccc2)CC1	14	10	10	22*	8	9
O=C(COC(=O)CCSc1ccccc1Cl)NCc1ccco1	/	-13	-12	8	/	/
CCN(CC)S(=O)(=O)c1cc(NC(=O)COc2ccc(C#N)cc2OC)ccc1C	12	-9	-25	24*	12	29*
COC(=O)CNC(c1ccccc1)c1cc(Br)ccc1NC(=O)OCc1ccccc1 (stereo unspecified)	10	-24	-12	14	/	/
O=C1CCCc2cc3c(cc21)CC1(C3)Cc2cc3c(cc2C1)C(=O)CCC3	/	3	5	/	/	/
O=C1C=C(NCc2ccc(Cl)c(Cl)c2)CC1	-1	12	8	2	/	/
CCc1nc(N2CCN(C(=O)c3ccccc3)CC2)c2c3c(sc2n1)CCCC3	/	-8	-21	22*	9	10
COc1ccc(-c2noc(CCCOc3ccccc3)n2)cc1OC	13	-27	-39	25*	13	13
Cc1cc(C(=O)Cn2nc(C(=O)O)c3ccccc3c2=O)c(C)n1-c1ccc(F)cc1	13	-23	-39	22*	14	12
Cc1ccc(N=C2NC(=O)CS2)cc1	3	1	13	-2	/	/
CC(C)(C)c1cc(NC(=O)CSc2nncs2)n(-c2ccccc2)n1	1	-3	-11	4	/	/
O=Cc1cc2ccccc2nc1SCc1ccc(Cl)cc1	2	-13	9	26*	-5	7
Cc1ccccc1Cn1cnc2c(NS(C)(=O)=O)c(C)c(C)cc21	4	-9	9	3	/	/
C=C(Cl)COc1ccc2c(CCCC)cc(=O)oc2c1	6	-1	-14	21*	3	24*
O=C(Nc1cccc(N=Cc2cc(Cl)cc(Br)c2O)c1)c1ccco1	7	-5	-9	5	/	/
SMILES	NPY Y2 blocker	NPY-Y2 PAM-ag	NPY1 pot ag	NPY-Y1 antag	NPY-Y1 ant conf	NPY-Y2 antag ct
COc1ccc(/C=C2\N=C(c3ccccc3Cl)NC2=O)cc1	/	0	16	/	/	/
NS(=O)(=O)c1ccc(NC(=O)COC(=O)c2cnccn2)cc1	/	10	5	1	/	/
Cc1cc(C)n(-c2n[nH]c(C)c2[N+](=O)[O-])n1	/	-12	-9	-2	/	/
O=C(NN1CCN(Cc2ccccc2)CC1)c1ccc(N2CCOCC2)c([N+](=O)[O-])c1	/	-12	-7	0	/	/
Cc1ccc(NC(=S)N/N=C/c2ccc(Cl)c([N+](=O)[O-])c2)cc1	1	-16	4	1	/	/
O=C1c2ccccc2-c2onc3ccc(NCc4ccco4)c1c23	6	53*	53*	-6	/	/
CCOC(=O)C1=C(C)NC2=C(C(=O)CCC2)C1c1cn(Cc2ccc(Cl)cc2Cl)nc1-c1ccccc1 (stereo unspecified)	12	-16	-46	35*	30*	39*
CN1CCN(c2ccccc2NC(=O)c2ccc(N3CCCC3)c([N+](=O)[O-])c2)CC1	/	9	2	11	/	/
CCCc1cc(-c2n[nH]c(=S)n2CC)cs1	/	-15	-24	12	/	/
COc1ccc(N(C)S(=O)(=O)c2cccc(C(=O)NC3CCCCCC3)c2)cc1	/	-19	-13	39*	10	12
O=C(NC1CCCCC1)C(c1ccc2ncccc2c1)N(Cc1cccs1)C(=O)c1cccs1 (stereo unspecified)	3	3	-10	32*	5	6
Fc1ccc(C(c2nnnn2Cc2ccco2)N2CCN(C3CCCCC3)CC2)cc1 (stereo unspecified)	13	-4	-24	29*	13	10
COc1ccc(Cc2noc(CN3CCCN(C4Cc5ccccc5C4)CC3)n2)cc1OC	/	-31	-3	6	/	/
Cc1ccc(C2C3=C(CC(C)(C)CC3=O)NC3=C2C(=O)c2ccccc23)cc1 (stereo unspecified)	7	-7	-16	22*	14	18*
CC(C)(C)c1ccc(Cn2c(=N)n(CC(O)c3ccco3)c3ccccc32)cc1 (stereo unspecified)	/	-20	-8	47*	22*	31*
CC(C)n1cc(CN2CCCC(CO)(Cc3cccc(Cl)c3)C2)cn1 (stereo unspecified)	/	-1	-5	-7	/	/
Cc1cccc(-c2noc(CCC(=O)NCc3ccccc3)n2)c1	11	-25	-46	8	/	/
Cc1cc(NC(=O)CC2CCCC2)n(-c2nc3ccccc3[nH]2)n1	17	-7	-24	21*	17	8
Cn1cnnc1SCC(=O)N/N=C/c1ccc(OCC(N)=O)cc1	/	-10	2	/	/	/
COc1ccc(N(C)S(=O)(=O)c2cccc(C(=O)N(C)Cc3ccc(C)o3)c2)cc1	/	-14	-9	31*	7	16
OCC1(CCCc2ccccc2)CCN(C2CCSCC2)CC1	/	-28	-14	25*	10	12
Cn1c(-c2ccc3c(c2)OCO3)cnc1NCc1cccc(Cl)c1	10	-18	-6	34*	12	12
